From ChEMBL document CHEMBL1122078, “Inhibitors of blood platelet aggregation. Activity of some 1H-benz[de]isoquinolinecarboximidamides on the in vivo blood platelet aggregation induced by collagen” (J Med Chem, 1982)
Converted amounts (≈) assume the structure as drawn. “And” between values parts separate entries of the source, which are not always exact repeats. Equal values may be shown once.

Tests used:
[1] = test system: Rattus norvegicus; assay: (§1) Compound was tested in the rat after peroral administration for its ability to inhibit the in vivo blood platelet aggregation induced by collagen; type: functional
How it was run: (§2)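 Oral dosing of male Wistar rats at 0.2 mmol/kg/day for 5 days, alongside a placebo group. On day 5 under pentobarbitone anesthesia, collagen was infused via a cannula in the right common carotid artery. EDTA blood samples were taken 60 and 90 s after the start of infusion, and platelets were counted by Coulter counter. Value is the increase in circulating platelets relative to placebo, at 60 s unless stated.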

[2] = Aqueous solubility at room temperature; type: physicochemical; details: water; read-out: S
How it was run: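 Solubility in water, given in mg/mL, determined at room temperature.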

[3] = test system: Rattus norvegicus; assay: (§3) Compound was tested in the rat after intraperitoneal administration for its ability to inhibit the in vivo blood platelet aggregation induced by collagen; Not determined because of toxicity; type: organism-based; details: ip
How it was run: (§4)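 Male Wistar rats dosed ip at 0.2 mmol/kg/day for 5 days, with a placebo group run in parallel. On day 5 rats were anesthetized with pentobarbitone (40-50 mg/kg ip) and collagen was infused through a cannula in the right common carotid. Blood was taken into EDTA at 60 and 90 s. Platelets were Coulter-counted after thrombo-oil separation. Read-out: rise in circulating platelets versus placebo, at 60 s unless noted.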

[4] = test system: Rattus norvegicus; assay: Compound was tested in the rat after peroral administration for its ability to inhibit the in vivo blood platelet aggregation induced by collagen,; type: organism-based; details: po; how it was run: as §2
[5] = test system: Rattus norvegicus; assay: as §3; type: functional, organism-based; how it was run: as §4
[6] = test system: Rattus norvegicus; assay: In vivo inhibition of blood platelet aggregation induced by collagen, intraperitoneal administration; type: functional; how it was run: as §4
[7] = test system: Rattus norvegicus; assay: Compound was tested in the rat after peroral administration for its ability to inhibit the in vivo blood platelet aggregation induced by collagen; Only at 90s after collagen administration; type: organism-based; details: po; how it was run: as §2
[8] = test system: Rattus norvegicus; assay: as §1; type: ADME, organism-based; details: po; how it was run: as §2
[9] = test system: Rattus norvegicus; assay: Compound was tested in the rat after intraperitoneal administration for its ability to inhibit the in vivo blood platelet aggregation induced by collagen; type: ADME, organism-based; details: po, in the assay text read “oral” for “intraperitoneal”

Row | solubility [2] [µg/mL] | Compound | Increase [6] | other results
1 | < 3000 | Cl.N=C(Nc1ccc(C(N)=O)cc1)N1Cc2cccc3c2C(CCC3)C1 (stereo not given) | – | Increase [1]: 7%
2 | 2500 | Cl.N=C(N)N1Cc2cccc3c(Cl)ccc(c23)C1 | – | Increase [3]: Toxic
3 | 60000 | Cl.Cl.N/C(=N\c1ccc(N)cc1)N1Cc2cccc3cccc(c23)C1 | – | Increase [1]: 8%
4 | 17000 | COc1ccc2c3c1CCCC3CN(C(=N)N)C2.Cl (stereo not given) | – | –
5 | < 3000 | C/N=C(\N)N1Cc2cccc3c2C(CCC3)C1 (stereo not given) | – | Increase [1]: 30% and 12%
6 | – | N/C(=N\c1ccc([N+](=O)[O-])cc1)N1Cc2cccc3c2C(CCC3)C1 (stereo not given) | – | Increase [4]: -7%; Increase [5]: Toxic
7 | 60000 | Cl.N/N=C(/N)N1Cc2cccc3c2C(CCC3)C1 (stereo not given) | – | –
8 | > 50000 | COc1cc2c3c(c1OC)CCCC3CN(C(=N)NO)C2.Cl (stereo not given) | – | –
9 | 18000 | COc1cc2c3c(cccc3c1)CN(C(=N)NO)C2.Cl | – | Increase [1]: -5%
10 | < 3000 | Br.N/C(=N\c1ccc(C(=O)O)cc1)N1Cc2cccc3c2C(CCC3)C1 (stereo not given) | – | Increase [1]: 2%
11 | 60000 | Cl.N=C(N)N1Cc2cccc3c2C(CCC3)C1 (stereo not given) | – | –
12 | 4000 | CN(C)c1ccc(NC(=N)N2Cc3cccc4c3C(CCC4)C2)cc1.Cl (stereo not given) | – | Increase [1]: 4%
13 | 25000 | CN(C)/N=C(/N)N1Cc2cccc3cccc(c23)C1.Cl | – | Increase [1]: -2%
14 | < 4000 | N=C(Nc1ccc(Cl)cc1)N1Cc2cccc3c2C(CCC3)C1 (stereo not given) | – | Increase [1]: 7%
15 | 10000 | Cl.N=C(N)N1Cc2cccc3cccc(c23)C1 | 38% and 28% | –
16 | < 5000 | COc1ccc(NC(=N)N2Cc3cccc4cccc(c34)C2)cc1 | -2% | –
17 | 5000 | Cc1ccc2c3c(cccc13)CN(C(=N)NO)C2.Cl | 16% and 14% | –

Row | solubility [2] [µg/mL] | Compound | Increase [6] | other results
18 | 5000 | COc1ccc2c3c1CCCC3CN(C(=N)NO)C2.Cl (stereo not given) | 70% | Increase [7]: 8%
19 | 35000 | CC(=O)NC(=N)N1Cc2cccc3cccc(c23)C1.Cl | 17% | –
20 | 12000 | Cl.N/C(=N\O)N1Cc2cccc3c2C(CCC3)C1 (stereo not given) | 42% and 23% | –
21 | < 3000 | COc1ccc(NC(=N)N2Cc3cccc4c3C(CCC4)C2)cc1 (stereo not given) | – | Increase [8]: 7%; Increase [3]: Toxic
22 | 4000 | Cl.N/C(=N\O)N1Cc2cccc3cccc(c23)C1 | 36% and 23% | –
23 | 25000 (≈ 104 mM) | C/N=C(/NC)N1Cc2cccc3cccc(c23)C1 | 1% | –
24 | < 3000 | N=C(Nc1ccc(S(N)(=O)=O)cc1)N1Cc2cccc3c2C(CCC3)C1 (stereo not given) | – | Increase [1]: 3%
25 | < 5000 | N/C(=N\c1ccc(N)cc1)N1Cc2cccc3c2C(CCC3)C1 (stereo not given) | – | Increase [8]: 8%; Increase [3]: Toxic
26 | 3000 | Cl.N/C(=N\O)N1Cc2cccc3c(Cl)ccc(c23)C1 | 44% and 18% | –
27 | 16000 | Cc1ccc2c3c1CCCC3CN(C(=N)N)C2.Cl (stereo not given) | – | Increase [9]: 16%; Increase [3]: Toxic
28 | 18000 | Cc1ccc2c3c1CCCC3CN(C(=N)NO)C2.Cl (stereo not given) | 45% | –
29 | < 3000 | N=C(Nc1ccccc1)N1Cc2cccc3c2C(CCC3)C1 (stereo not given) | -11% | –
30 | < 3000 | N#CNC(=N)N1Cc2cccc3c2C(CCC3)C1 (stereo not given) | 1% | –
31 | 20000 (≈ 82.2 mM) | C/N=C(\NC)N1Cc2cccc3c2C(CCC3)C1 (stereo not given) | 2% | –
32 | – | CC(C)=N/N=C(\N)N1Cc2cccc3c2C(CCC3)C1.Cl (stereo not given) | – | Increase [4]: 0%; Increase [5]: Toxic
33 | 10000 | Cl.N/N=C(/N)N1Cc2cccc3cccc(c23)C1 | – | –
